In general, IC50 refers to the concentration at which inhibition is half-maximal. A word on the inhibition: it is the change of the read-out against control, counted positive when it falls.

Series [1] concerns the target T1, Neuropeptide S receptor (Homo sapiens, UniProt Q6W5P4).
T1 sequence (Q6W5P4 whole entry): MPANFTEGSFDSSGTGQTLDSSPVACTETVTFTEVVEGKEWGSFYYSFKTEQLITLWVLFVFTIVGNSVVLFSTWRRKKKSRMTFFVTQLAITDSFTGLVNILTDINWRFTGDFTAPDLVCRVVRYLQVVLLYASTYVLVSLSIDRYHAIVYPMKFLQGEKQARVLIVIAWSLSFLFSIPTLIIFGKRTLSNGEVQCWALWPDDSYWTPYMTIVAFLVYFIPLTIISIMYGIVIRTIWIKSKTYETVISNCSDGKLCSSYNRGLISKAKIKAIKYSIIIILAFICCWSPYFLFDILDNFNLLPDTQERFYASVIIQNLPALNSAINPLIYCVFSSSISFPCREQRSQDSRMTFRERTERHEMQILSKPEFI
The series is described as follows: Antagonist activity at neuropeptide S receptor (unknown origin) expressed in CHO cells assessed as inhibition of NPS-induced calcium mobilization after 10 mins by fluorescence assay. The class given is functional, cell-based. In outline: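 CHO-NPSR cells, 2000/well in 1536-well plates, incubated overnight, then loaded with no-wash calcium dye for 1 h at 37°C. Compound in DMSO was added for 10 min. Baseline fluorescence was recorded 6 s at 1 Hz, then EC80 NPS in stimulation buffer was added and recording continued 4 min at 1 Hz on a kinetic reader. IC50 is the mean with SD of two independent experiments in duplicate.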
On the technique in general: Calcium assays in cells follow changes in intracellular calcium, usually with a dye or a luminescent sensor.

In series [2] the target is T1, Neuropeptide S receptor. The series is described as follows: Antagonist activity at neuropeptide S receptor (unknown origin) expressed in CHO cells assessed as cAMP level after 30 mins by […] assay. The class given is functional, cell-based. Summed up: (§1)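 CHO cells stably expressing NPSR, 1800 cells/well in 1536-well format, seeded overnight at 37°C in medium without Geneticin. Stimulation buffer (PBS, 0.1% BSA, 0.05% Tween-20, 500µM Ro 20-1724, EC80 NPS) was added for 30 min at 37°C. cAMP was read by HTRF (d2-cAMP/cryptate anti-cAMP in lysis buffer, 30 min). IC50 is the mean with SD of two independent experiments, each run in duplicate.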
For orientation: Changes in cAMP serve as a functional read-out for many G protein-coupled receptors.

In series [3] the target is T1, Neuropeptide S receptor. The series is described as follows: Antagonist activity at neuropeptide S receptor (unknown origin) assessed as intracellular calcium level by cell based assay. Type of series: functional. In outline: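 CHO cells stably expressing NPSR were seeded at 2000 cells/well and incubated overnight at 37 °C, 5% CO2. They were loaded with no-wash calcium dye for 1 h, then preincubated with compound in DMSO for 10 min. Stimulation used NPS at EC80 in PBS/0.1% BSA/0.05% Tween-20 with 500 µM Ro 20-1724. Kinetic fluorescence was read at 1 Hz: 6 s baseline, then 4 min. IC50 is the mean ± SD of two independent experiments, each in duplicate.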

Series [4] concerns the target T2, Neuropeptide S receptor (Homo sapiens) (UniProt Q6W5P4).
T2 sequence (whole entry): T1 sequence (Q6W5P4 whole entry)
The series can be described thus: Antagonist activity at neuropeptide S receptor (unknown origin) expressed in CHO cells assessed as inhibition of NPS-induced ERK activation at 50 uM after 20 mins by HTRF assay relative to control. The class given is cell-based. A general note: TR-FRET usually uses a lanthanide donor and a delayed reading to cut background.

Series [5] addresses T1, Neuropeptide S receptor. The series can be described thus: Antagonist activity at neuropeptide S receptor (unknown origin) expressed in CHO cells assessed as inhibition of NPS-induced ERK activation after 20 mins by HTRF assay. The class given is cell-based.
Series [6] in a line: Metabolic stability in mouse liver microsomes assessed as compound remaining after 60 mins in absence NADPH. The settings on record: read-out: Stability. Type of series: ADME, Microsome. Summed up:
(§2)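 Compound was incubated with mouse liver microsomes, and percent parent remaining was determined at 15, 30 and 60 min. Values are means from a single experiment run in duplicate.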

The nature of series [7]: Metabolic stability in mouse liver microsomes assessed as compound remaining after 30 mins in absence NADPH. The class given is ADME, Microsome. The settings on record: read-out: Stability. Summed up: as §2
Series [8] can be described thus: Metabolic stability in mouse liver microsomes assessed as compound remaining after 15 mins in absence NADPH. Type of series: ADME, Microsome. As to conditions: read-out: Stability; call rule not given here. Summed up:
as §2

The nature of series [9]: Metabolic stability in mouse liver microsomes assessed as compound remaining after 60 mins in presence NADPH. The class given is ADME, Microsome. The settings on record: read-out: Stability. In outline: as §2
Series [10] is described as follows: Metabolic stability in mouse liver microsomes assessed as compound remaining after 30 mins in presence NADPH. Type of series: ADME, Microsome. The settings on record: read-out: Stability. In outline: as §2
The nature of series [11]: Metabolic stability in mouse liver microsomes assessed as compound remaining after 15 mins in presence NADPH. Type of series: ADME, Microsome. The settings on record: read-out: Stability. In outline:
as §2

In series [12] the target is T1, Neuropeptide S receptor. The series is described as follows: Displacement of [125I]Tyr10-NPS from human neuropeptide S receptor expressed in CHO cells after 1.5 hrs by liquid scintillation counting. Type of series: cell-based. In outline:
(§3)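 Whole CHO cells stably expressing human NPSR at 90–95% confluency in 24-well plates. Cells were incubated with 0.15 nM [125I]Y10-NPS plus increasing compound or unlabeled NPS in DMEM/0.1% BSA, 20°C, 1.5 hr. Nonspecific binding was defined with 1 µM unlabeled human NPS. Cells were washed, lysed in 1 N NaOH and counted by liquid scintillation. IC50 from one experiment in duplicate.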

In series [13] the target is T1, Neuropeptide S receptor. The series is described as follows: Displacement of [125I]Tyr10-NPS from neuropeptide S receptor (unknown origin). Summed up:
as §3

Series [14] deals with T1, Neuropeptide S receptor. The series can be described thus: Antagonist activity at neuropeptide S receptor (unknown origin) assessed as cAMP level by cell based assay. The class given is functional. In outline:
as §1

Regarding `Cc1c(P(=S)(c2ccccc2)c2ccccc2)n2ccccc2[n+]1C/C=C/c1ccc(Cl)cc1`, the IC50 was 2.2 nM at Neuropeptide S receptor [1] (read-out: IC50) and 120 nM at Neuropeptide S receptor [2] (read-out: IC50).
For `Cc1c(P(=S)(c2ccccc2)c2ccccc2)n2ccccc2[n+]1C/C=C/c1ccc(F)cc1`, in that order: 3.4 nM and 71 nM.
For `O=C(NCc1ccccc1)N1CCN2C(=O)OC(c3ccccc3)(c3ccccc3)C2C1` (stereo not given), the IC50 on Neuropeptide S receptor [3] is 26 nM.
On to `S=P(c1ccccc1)(c1ccccc1)c1cnc2ccccn12`, for which, in series [4], the inhibition was below 50%. Moreover, the values for the IC50 on Neuropeptide S receptor [1] (read-out: IC50) and at Neuropeptide S receptor [2] (read-out: IC50) were 4030 nM and 63000 nM, respectively.
As to `Cc1c(P(=S)(c2ccccc2)c2ccccc2)n2ccccc2[n+]1C/C=C/c1ccc2ccccc2c1`, the IC50 at Neuropeptide S receptor [1] (read-out: IC50) is 64 nM; at Neuropeptide S receptor [2] (read-out: IC50) it was 1300 nM.
As to `Cc1nc2ccccn2c1P(=S)(c1ccccc1)c1ccccc1`, the 50% inhibitory concentration (IC50) at Neuropeptide S receptor [5] is 9.1 nM; on Neuropeptide S receptor [1] (read-out: IC50) it was 1000 nM; on Neuropeptide S receptor [2] (read-out: IC50), 18000 nM.
As to `c1ccc(P(c2ccccc2)c2cnc3ccccn23)cc1`, the IC50 was 35000 nM at Neuropeptide S receptor [1] (read-out: IC50) and “Not Active” at Neuropeptide S receptor [2] (cho).
As to `Cc1c(P(=S)(c2ccccc2)c2ccccc2)n2ccccc2[n+]1CCCCCc1ccccc1`, the IC50 was determined as 6.2 nM at Neuropeptide S receptor [5], 13 nM at Neuropeptide S receptor [1] (read-out: IC50) and 710 nM at Neuropeptide S receptor [2] (read-out: IC50).
Take `Cc1c(C(O)(c2ccccc2)c2ccccc2)n2ccccc2[n+]1C.O=C([O-])C(F)(F)F`: the IC50 result at Neuropeptide S receptor [1] (cho) was “Not Active”.
In the case of `Cc1c(P(=S)(c2ccccc2)c2ccccc2)n2ccccc2[n+]1Cc1ccccc1`, the IC50 on Neuropeptide S receptor [5] came to 16 nM; on Neuropeptide S receptor [1] (read-out: IC50), 32 nM; at Neuropeptide S receptor [2] (read-out: IC50) it was 1300 nM.
Turning to `OC(c1ccccc1)(c1ccccc1)c1cnc2ccccn12`, the IC50 result at Neuropeptide S receptor [1] (cho) is recorded as “Not Active”.
As to `Cc1c(P(=S)(c2ccccc2)c2ccccc2)n2ccccc2[n+]1C/C=C/c1cccc(Cl)c1`, the IC50 worked out at 9.2 nM at Neuropeptide S receptor [1] (read-out: IC50) and 220 nM at Neuropeptide S receptor [2] (read-out: IC50).
Regarding `CCC(C)(CCN1CCOCC1)N(Cc1cc2ccccc2n(C)c1=O)C(=O)C1CCCCC1` (stereo not given), the remaining at 1 h came to 94% in series [6] and 0% in series [9]. The remaining at 0.5 h in series [7] stood at 97%; in series [10] it was 0%. In addition, the values for the remaining at 0.25 h in series [8] and in series [11] were 103% and 0%, respectively. Besides, the IC50 at Neuropeptide S receptor [12] is 6.7 nM; at Neuropeptide S receptor [5], 11 nM; on Neuropeptide S receptor [1] (read-out: IC50), 55 nM; at Neuropeptide S receptor [2] (read-out: IC50) it was 1.2 nM; at Neuropeptide S receptor [13], 1.3 nM.
Take `Cc1c(P(=S)(c2ccccc2)c2ccccc2)n2ccccc2[n+]1C/C=C/c1ccc(C(F)(F)F)cc1`: the results for the IC50 on Neuropeptide S receptor [1] (read-out: IC50) and at Neuropeptide S receptor [2] (read-out: IC50) were 4.5 nM and 400 nM, respectively.
In the case of `O=P(c1ccccc1)(c1ccccc1)c1cnc2ccccn12`, the IC50 entry on Neuropeptide S receptor [1] (cho) was “Not Active”.
On to `Cc1nc2ccccn2c1C(O)(c1ccccc1)c1ccccc1`, for which the IC50 result on Neuropeptide S receptor [1] (cho) was “Not Active”.
For the compound `Cc1c(P(=S)(c2ccccc2)c2ccccc2)n2ccccc2[n+]1CCCc1ccccc1`, the IC50 is below 0.5 nM on Neuropeptide S receptor [1] (read-out: IC50) and 110 nM on Neuropeptide S receptor [2] (read-out: IC50).
The like results for `COc1cccc(/C=C/C[n+]2c(C)c(P(=S)(c3ccccc3)c3ccccc3)n3ccccc32)c1` were, in that order, 3.2 nM and 110 nM.
Turning to `Cc1c(P(=S)(c2ccccc2)c2ccccc2)n2ccccc2[n+]1CCCCc1ccccc1`, the half-maximal inhibitory concentration (IC50) on Neuropeptide S receptor [5] is 15 nM; on Neuropeptide S receptor [1] (read-out: IC50), below 0.5 nM; on Neuropeptide S receptor [2] (read-out: IC50), 940 nM.
For `C[n+]1cc(C(O)(c2ccccc2)c2ccccc2)n2ccccc21.O=C([O-])C(F)(F)F`, on Neuropeptide S receptor [1] (cho), the IC50 result is reported as “Not Active”.
As for `Cc1c(P(=S)(c2ccccc2)c2ccccc2)c2ccccc2n1C`, the inhibition in series [4] is below 50%. Further, the IC50 is 2800 nM at Neuropeptide S receptor [1] (read-out: IC50) and “Not Active” at Neuropeptide S receptor [2] (cho).
For `Cc1c(P(=S)(c2ccccc2)c2ccccc2)n2ccccc2[n+]1CCc1ccccc1`, the IC50 is 16 nM at Neuropeptide S receptor [5], 73 nM on Neuropeptide S receptor [1] (read-out: IC50) and 2100 nM at Neuropeptide S receptor [2] (read-out: IC50).
With `COc1ccc(C2c3c(ccc4ccccc34)OC3N=CN(CCN4CCOCC4)C(=N)C32)cc1OC` (stereo not given), the IC50 on Neuropeptide S receptor [13] was 190 nM; on Neuropeptide S receptor [14], 4900 nM; at Neuropeptide S receptor [3] it was 1400 nM.
With `Cc1nc2ccccn2c1P(=O)(c1ccccc1)c1ccccc1`, the IC50 at Neuropeptide S receptor [1] (read-out: IC50) was 27000 nM; on Neuropeptide S receptor [2] (cho), “Not Active”.
Take `O=C1c2ccccc2C(=O)C1(c1ccccc1)N1CCN(Cc2ccccc2)CC1`: the IC50 on Neuropeptide S receptor [3] turned out to be 27 nM.
Consider `Cc1c(P(=S)(c2ccccc2)c2ccccc2)n2ccccc2[n+]1C/C=C/c1ccccc1Cl`, for which the results for the IC50 on Neuropeptide S receptor [1] (read-out: IC50) and on Neuropeptide S receptor [2] (read-out: IC50) were 3.4 nM and 94 nM, respectively.
With `Cn1cc(P(=S)(c2ccccc2)c2ccccc2)c2ccccc21`, the values for the IC50 at Neuropeptide S receptor [1] (read-out: IC50) and at Neuropeptide S receptor [2] (cho) were 7300 nM and “Not Active”, respectively.
Take `Cc1c(P(=S)(c2ccccc2)c2ccccc2)n2ccccc2[n+]1C/C=C/c1ccc(F)c(Br)c1`: the IC50 at Neuropeptide S receptor [1] (read-out: IC50) was 45 nM; on Neuropeptide S receptor [2] (read-out: IC50), 840 nM.
As for `Cc1c(P(=S)(c2ccccc2)c2ccccc2)n2ccccc2[n+]1C/C=C/c1ccc(Br)cc1`, the results for the IC50 at Neuropeptide S receptor [1] (read-out: IC50) and at Neuropeptide S receptor [2] (read-out: IC50) were 5.7 nM and 170 nM, respectively.
`C[n+]1cc(P(=S)(c2ccccc2)c2ccccc2)n2ccccc21`: the inhibition in series [4] was below 50%. Further, the IC50 was 2500 nM on Neuropeptide S receptor [1] (read-out: IC50) and 39000 nM on Neuropeptide S receptor [2] (read-out: IC50).
Consider `Cc1ccc(/C=C/C[n+]2c(C)c(P(=S)(c3ccccc3)c3ccccc3)n3ccccc32)cc1`, for which the IC50 at Neuropeptide S receptor [1] (read-out: IC50) is 9 nM; on Neuropeptide S receptor [2] (read-out: IC50), 330 nM.
The like results for `Cc1c(P(=S)(c2ccccc2)c2ccccc2)n2ccccc2[n+]1C/C=C/c1cccc(Br)c1` were, in that order, 23 nM and 670 nM.
